Experimental data taken from ChEMBL document CHEMBL4038291, “Discovery of novel benzothienoazepine derivatives as potent inhibitors of respiratory syncytial virus” (Bioorg Med Chem Lett, 2017).
The source made the active and inactive calls. No cut-off for these calls is given here.

System: not listed separately
Test: Inhibition of RSV A2 RNA-directed RNA polymerase L infected in human Hep2 cells assessed as reduction in virus-induced cytopathic effect measured after 5 days by resazurin dye based fluorescence assay
Assay type: cell-based
Settings: human respiratory syncytial virus, HEp-2, 120 h
Procedure, shortened: (§1)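 Read-out is cytopathic effect of RSV infection in HEp-2 cells. IC50 is the concentration reducing CPE by 50%. Values averaged from 2 experiments.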

SMILES | IC50 [nM]
N#Cc1ccc2[nH]c(-c3cc4c(s3)-c3ccccc3N(C(=O)c3ccc(NC(=O)c5cccnc5N5CC6(CCOCC6)C5)cc3)CC4)nc2c1 | 0.5
O=C(Nc1ccc(C(=O)N2CCc3cc(-c4nc5ccccc5[nH]4)sc3-c3ccccc32)cc1)c1cccnc1N1CC2(CCOCC2)C1 | 0.8
Cc1cnc(N2CC3(CCOCC3)C2)c(C(=O)Nc2ccc(C(=O)N3CCc4cc(-c5nc(C)c(C)[nH]5)sc4-c4ccccc43)cc2)c1 | 1.6
Cc1cnc(N2CC3(CCOCC3)C2)c(C(=O)Nc2ccc(C(=O)N3CCc4cc(-c5cc6ccccn6n5)sc4-c4ccccc43)cc2)c1 | 0.7
O=C(Nc1ccccc1)c1cc2c(s1)-c1ccccc1N(C(=O)c1ccc(NC(=O)c3cccnc3N3CC4(CCOCC4)C3)cc1)CC2 | 0.5
Cc1ccc(C(=O)Nc2ccc(C(=O)N3CCc4cc(-c5nc6ccccc6[nH]5)sc4-c4ccccc43)cc2)c(N2CC3(CCOCC3)C2)n1 | 0.3 to 0.8
COc1ccc(C(=O)Nc2ccc(C(=O)N3CCc4cc(-c5nc6ccccc6[nH]5)sc4-c4ccccc43)cc2)c(N2CC3(CCOCC3)C2)n1 | 0.5
CC(C)c1cnc(N2CC3(CCOCC3)C2)c(C(=O)Nc2ccc(C(=O)N3CCc4cc(-c5nc6ccccc6[nH]5)sc4-c4ccccc43)cc2)c1 | 5.7
O=C(Nc1ccc(C(=O)N2CCc3cc(-c4nc5c(C(F)(F)F)cccc5[nH]4)sc3-c3ccccc32)cc1)c1cccnc1N1CC2(CCOCC2)C1 | 0.6
CCc1cnc(N2CC3(CCOCC3)C2)c(C(=O)Nc2ccc(C(=O)N3CCc4cc(-c5nc6ccccc6[nH]5)sc4-c4ccccc43)cc2)c1 | 0.7
O=C(Nc1ccc(C(=O)N2CCc3cc(-c4nc5c(Cl)cccc5[nH]4)sc3-c3ccccc32)cc1)c1cccnc1N1CC2(CCOCC2)C1 | 0.8
Cc1cnc(N2CC3(CCOCC3)C2)c(C(=O)Nc2ccc(C(=O)N3CCc4cc(-c5nc6cccc(F)c6[nH]5)sc4-c4ccccc43)cc2)c1 | 1.4
Cc1cccc2[nH]c(-c3cc4c(s3)-c3ccccc3N(C(=O)c3ccc(NC(=O)c5cccnc5N5CC6(CCOCC6)C5)cc3)CC4)nc12 | 0.6

System: not listed separately
Test: Inhibition of Respiratory syncytial virus B WST RNA-directed RNA polymerase L infected in human Hep2 cells assessed as reduction in virus-induced cytopathic effect measured after 6 days by resazurin dye based fluorescence assay
Assay type: cell-based
Settings: HEp-2, 144 h
Procedure, shortened: as §1

SMILES | IC50 [nM]
N#Cc1ccc2[nH]c(-c3cc4c(s3)-c3ccccc3N(C(=O)c3ccc(NC(=O)c5cccnc5N5CC6(CCOCC6)C5)cc3)CC4)nc2c1 | 162
O=C(Nc1ccc(C(=O)N2CCc3cc(-c4nc5ccccc5[nH]4)sc3-c3ccccc32)cc1)c1cccnc1N1CC2(CCOCC2)C1 | 59.8
Cc1cnc(N2CC3(CCOCC3)C2)c(C(=O)Nc2ccc(C(=O)N3CCc4cc(-c5nc(C)c(C)[nH]5)sc4-c4ccccc43)cc2)c1 | 6.2
Cc1cnc(N2CC3(CCOCC3)C2)c(C(=O)Nc2ccc(C(=O)N3CCc4cc(-c5cc6ccccn6n5)sc4-c4ccccc43)cc2)c1 | 8.1
Cc1ccnc(N2CC3(CCOCC3)C2)c1C(=O)Nc1ccc(C(=O)N2CCc3cc(-c4nc5ccccc5[nH]4)sc3-c3ccccc32)cc1 | > 1470
O=C(Nc1ccccc1)c1cc2c(s1)-c1ccccc1N(C(=O)c1ccc(NC(=O)c3cccnc3N3CC4(CCOCC4)C3)cc1)CC2 | 283
Cc1ccc(C(=O)Nc2ccc(C(=O)N3CCc4cc(-c5nc6ccccc6[nH]5)sc4-c4ccccc43)cc2)c(N2CC3(CCOCC3)C2)n1 | 5.2 to 13.1
COc1ccc(C(=O)Nc2ccc(C(=O)N3CCc4cc(-c5nc6ccccc6[nH]5)sc4-c4ccccc43)cc2)c(N2CC3(CCOCC3)C2)n1 | 37.8
CC(C)c1cnc(N2CC3(CCOCC3)C2)c(C(=O)Nc2ccc(C(=O)N3CCc4cc(-c5nc6ccccc6[nH]5)sc4-c4ccccc43)cc2)c1 | > 1410
O=C(Nc1ccc(C(=O)N2CCc3cc(-c4nc5c(C(F)(F)F)cccc5[nH]4)sc3-c3ccccc32)cc1)c1cccnc1N1CC2(CCOCC2)C1 | 38.8
CCc1cnc(N2CC3(CCOCC3)C2)c(C(=O)Nc2ccc(C(=O)N3CCc4cc(-c5nc6ccccc6[nH]5)sc4-c4ccccc43)cc2)c1 | 13.3
O=C(Nc1ccc(C(=O)N2CCc3cc(-c4nc5c(Cl)cccc5[nH]4)sc3-c3ccccc32)cc1)c1cccnc1N1CC2(CCOCC2)C1 | 30.7
Cc1cnc(N2CC3(CCOCC3)C2)c(C(=O)Nc2ccc(C(=O)N3CCc4cc(-c5nc6cccc(F)c6[nH]5)sc4-c4ccccc43)cc2)c1 | 2.1
Cc1cccc2[nH]c(-c3cc4c(s3)-c3ccccc3N(C(=O)c3ccc(NC(=O)c5cccnc5N5CC6(CCOCC6)C5)cc3)CC4)nc12 | 52.9

System: not listed separately
Test: Cytotoxicity against human Hep2 cells
Assay type: cell-based
Settings: HEp-2 cells

SMILES | CC50 [nM]
N#Cc1ccc2[nH]c(-c3cc4c(s3)-c3ccccc3N(C(=O)c3ccc(NC(=O)c5cccnc5N5CC6(CCOCC6)C5)cc3)CC4)nc2c1 | > 14400
O=C(Nc1ccc(C(=O)N2CCc3cc(-c4nc5ccccc5[nH]4)sc3-c3ccccc32)cc1)c1cccnc1N1CC2(CCOCC2)C1 | > 14900
Cc1cnc(N2CC3(CCOCC3)C2)c(C(=O)Nc2ccc(C(=O)N3CCc4cc(-c5nc(C)c(C)[nH]5)sc4-c4ccccc43)cc2)c1 | > 15100
Cc1cnc(N2CC3(CCOCC3)C2)c(C(=O)Nc2ccc(C(=O)N3CCc4cc(-c5cc6ccccn6n5)sc4-c4ccccc43)cc2)c1 | > 14600
O=C(Nc1ccccc1)c1cc2c(s1)-c1ccccc1N(C(=O)c1ccc(NC(=O)c3cccnc3N3CC4(CCOCC4)C3)cc1)CC2 | > 14900
Cc1ccc(C(=O)Nc2ccc(C(=O)N3CCc4cc(-c5nc6ccccc6[nH]5)sc4-c4ccccc43)cc2)c(N2CC3(CCOCC3)C2)n1 | > 14600
COc1ccc(C(=O)Nc2ccc(C(=O)N3CCc4cc(-c5nc6ccccc6[nH]5)sc4-c4ccccc43)cc2)c(N2CC3(CCOCC3)C2)n1 | > 14300
CC(C)c1cnc(N2CC3(CCOCC3)C2)c(C(=O)Nc2ccc(C(=O)N3CCc4cc(-c5nc6ccccc6[nH]5)sc4-c4ccccc43)cc2)c1 | > 14100
O=C(Nc1ccc(C(=O)N2CCc3cc(-c4nc5c(C(F)(F)F)cccc5[nH]4)sc3-c3ccccc32)cc1)c1cccnc1N1CC2(CCOCC2)C1 | > 13600
CCc1cnc(N2CC3(CCOCC3)C2)c(C(=O)Nc2ccc(C(=O)N3CCc4cc(-c5nc6ccccc6[nH]5)sc4-c4ccccc43)cc2)c1 | > 14300
O=C(Nc1ccc(C(=O)N2CCc3cc(-c4nc5c(Cl)cccc5[nH]4)sc3-c3ccccc32)cc1)c1cccnc1N1CC2(CCOCC2)C1 | > 14200
Cc1cnc(N2CC3(CCOCC3)C2)c(C(=O)Nc2ccc(C(=O)N3CCc4cc(-c5nc6cccc(F)c6[nH]5)sc4-c4ccccc43)cc2)c1 | > 14300
Cc1cccc2[nH]c(-c3cc4c(s3)-c3ccccc3N(C(=O)c3ccc(NC(=O)c5cccnc5N5CC6(CCOCC6)C5)cc3)CC4)nc12 | > 14600

System: Human respiratory syncytial virus A2
Test: Antiviral activity against Respiratory syncytial virus A2 infected in human Hep2 cells at 0.001 to 3.125 ug/ml after 6 passages
Assay type: functional, cell-based
Settings: not given

SMILES | Activity
Cc1cnc(N2CC3(CCOCC3)C2)c(C(=O)Nc2ccc(C(=O)N3CCc4cc(-c5nc6cccc(F)c6[nH]5)sc4-c4ccccc43)cc2)c1 | inactive

System: Human respiratory syncytial virus A2
Test: Inhibition of Respiratory syncytial virus A2 RNA-directed RNA polymerase L by luciferase reporter-based RSV minigenome assay
Settings: not given

SMILES | inhibition
Cc1cnc(N2CC3(CCOCC3)C2)c(C(=O)Nc2ccc(C(=O)N3CCc4cc(-c5nc6cccc(F)c6[nH]5)sc4-c4ccccc43)cc2)c1 | Dose-dependent effect

Molecular target: T1, Protein M2-1 (Human respiratory syncytial virus A (strain A2)) (UniProt P04545)
T1 sequence (whole entry): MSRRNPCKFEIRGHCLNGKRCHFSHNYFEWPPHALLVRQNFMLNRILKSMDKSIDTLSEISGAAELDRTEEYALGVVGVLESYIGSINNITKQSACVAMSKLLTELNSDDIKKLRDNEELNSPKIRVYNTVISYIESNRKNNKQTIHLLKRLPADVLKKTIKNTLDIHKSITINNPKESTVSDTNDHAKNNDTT
Test: Inhibition of Respiratory syncytial virus A2 M2-1 by luciferase reporter-based RSV minigenome assay
Settings: not given

SMILES | inhibition
Cc1cnc(N2CC3(CCOCC3)C2)c(C(=O)Nc2ccc(C(=O)N3CCc4cc(-c5nc6cccc(F)c6[nH]5)sc4-c4ccccc43)cc2)c1 | Dose-dependent effect

System: Human respiratory syncytial virus A strain Long
Test: Antiviral activity against human respiratory syncytial virus A strain long infected in cotton rat assessed as reduction in lung viral load administered intranasally pretreated for 4 hrs followed by viral infection measured after 4 days by plaque assay
Assay type: functional
Settings: not given

SMILES | Activity
Cc1cnc(N2CC3(CCOCC3)C2)c(C(=O)Nc2ccc(C(=O)N3CCc4cc(-c5nc6cccc(F)c6[nH]5)sc4-c4ccccc43)cc2)c1 | Active

System: Human respiratory syncytial virus A strain Long
Test: Antiviral activity against human respiratory syncytial virus A strain long infected in cotton rat assessed as reduction in NS1 expression administered intranasally pretreated for 4 hrs followed by viral infection measured after 4 days by RT-qPCR analysis
Assay type: functional
Settings: not given

SMILES | Activity
Cc1cnc(N2CC3(CCOCC3)C2)c(C(=O)Nc2ccc(C(=O)N3CCc4cc(-c5nc6cccc(F)c6[nH]5)sc4-c4ccccc43)cc2)c1 | Dose-dependent effect

Molecular target: T2, Nucleoprotein (Human respiratory syncytial virus A (strain A2)) (UniProt P03418)
T2 sequence (whole entry): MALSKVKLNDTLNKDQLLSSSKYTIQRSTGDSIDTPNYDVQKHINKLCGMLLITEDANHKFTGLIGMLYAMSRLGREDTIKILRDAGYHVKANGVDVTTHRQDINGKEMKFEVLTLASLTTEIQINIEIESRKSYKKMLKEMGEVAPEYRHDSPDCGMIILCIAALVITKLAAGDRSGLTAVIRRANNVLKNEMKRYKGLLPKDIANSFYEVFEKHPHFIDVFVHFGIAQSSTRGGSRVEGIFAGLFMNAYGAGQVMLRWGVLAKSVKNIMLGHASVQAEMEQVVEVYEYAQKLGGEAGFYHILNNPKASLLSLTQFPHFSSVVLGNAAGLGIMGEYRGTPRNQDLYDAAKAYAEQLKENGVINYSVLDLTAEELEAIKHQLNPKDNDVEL
Test: (§2) Inhibition of Respiratory syncytial virus A2 protein N by luciferase reporter-based RSV minigenome assay
Settings: not given

SMILES | inhibition
Cc1cnc(N2CC3(CCOCC3)C2)c(C(=O)Nc2ccc(C(=O)N3CCc4cc(-c5nc6cccc(F)c6[nH]5)sc4-c4ccccc43)cc2)c1 | Dose-dependent effect

Molecular target: T3, Nucleoprotein (Human respiratory syncytial virus A (strain A2), UniProt P03418)
T3 sequence (P03418 whole entry): T2 sequence (whole entry)
Test: as §2
Settings: not given

SMILES | IC50 [nM]
Cc1cnc(N2CC3(CCOCC3)C2)c(C(=O)Nc2ccc(C(=O)N3CCc4cc(-c5nc6cccc(F)c6[nH]5)sc4-c4ccccc43)cc2)c1 | 2

Molecular target: Phosphoprotein (Human respiratory syncytial virus A (strain A2)) (UniProt P03421)
Sequence (P03421 whole entry): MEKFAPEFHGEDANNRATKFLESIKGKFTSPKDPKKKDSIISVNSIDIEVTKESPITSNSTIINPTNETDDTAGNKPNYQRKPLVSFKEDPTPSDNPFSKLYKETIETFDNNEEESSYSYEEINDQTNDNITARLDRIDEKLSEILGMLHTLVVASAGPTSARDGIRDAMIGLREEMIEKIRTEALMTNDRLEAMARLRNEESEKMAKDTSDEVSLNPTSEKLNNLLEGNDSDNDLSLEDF
Test: (§3) Inhibition of Respiratory syncytial virus A2 protein P by luciferase reporter-based RSV minigenome assay
Settings: not given

SMILES | inhibition
Cc1cnc(N2CC3(CCOCC3)C2)c(C(=O)Nc2ccc(C(=O)N3CCc4cc(-c5nc6cccc(F)c6[nH]5)sc4-c4ccccc43)cc2)c1 | Dose-dependent effect

Molecular target: Phosphoprotein (Human respiratory syncytial virus A (strain A2), UniProt P03421)
Sequence (P03421 whole entry): as above
Test: as §3
Settings: not given

SMILES | IC50 [nM]
Cc1cnc(N2CC3(CCOCC3)C2)c(C(=O)Nc2ccc(C(=O)N3CCc4cc(-c5nc6cccc(F)c6[nH]5)sc4-c4ccccc43)cc2)c1 | 2

System: not listed separately
Test: Antiviral activity against human respiratory syncytial virus A strain long infected in cotton rat assessed as reduction in plaque forming units in lungs at 0.33 to 3.3 mg/ml administered intranasally pretreated for 4 hrs followed by viral infection measured after 4 days
Assay type: functional
Settings: not given

SMILES | Activity [log10PFU]
Cc1cnc(N2CC3(CCOCC3)C2)c(C(=O)Nc2ccc(C(=O)N3CCc4cc(-c5nc6cccc(F)c6[nH]5)sc4-c4ccccc43)cc2)c1 | <2.3
